Laboratory results from PMC3086726 (Nuclear medicine and biology, 2010).
Read-outs that look alike come from different tables or passages of the source. Blank lines part the entries; values can stand above or below the substance they belong to.

Tests used:
[1] = In vitro stability of 99mTc-cyclized analogues in PBS; format: physicochemical; settings: pH 7.4, 37 °C
In short: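 Test peptides were labelled with 99mTc by exchange from 99mTc-glucoheptonate (pH 7.9–8.1, 60 °C, 30 min), purified by radio-RP-HPLC, mixed with gentisic acid and evaporated. They were diluted in PBS or 1 mM cysteine, adjusted to pH 7.4 and incubated at 37 °C. Aliquots at 1, 2, 4 and 24 h were analysed by RP-HPLC for % intact. Replicate measurements used radio-TLC on C18 (10% ammonium acetate; 1:1 TFA-water/acetonitrile).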

[2] = format: in vitro ADME; settings: mouse, serum, pH 7.4
[3] = Stability of 99mTc-cyclized analogues to cysteine challenge; format: physicochemical; settings: pH 7.4, 37 °C
[4] = parameters: species or system CF-1 mice; settings: mouse
[5] = mouse, cited from earlier work

percent intact 99mTc-analogue post purification ([1]; 1 h): 90.2 ± 2.4% | percent intact 99mTc-analogue post purification ([1]; 2 h): 83.4 ± 5.2% | percent intact 99mTc-analogue post purification ([1]; 4 h): 76.3 ± 3.4% | percent intact 99mTc-analogue post purification ([1]; 24 h): 52.0 ± 5.6% | percent intact 99mTc-analogue post purification ([2]; 1 h): 91.4 ± 1.8% | percent intact 99mTc-analogue post purification ([2]; 2 h): 81.7 ± 4.1% | percent intact 99mTc-analogue post purification ([2]; 4 h): 81.4 ± 4.7% | percent intact 99mTc-analogue post purification ([2]; 24 h): 51.2 ± 4.4% | percent intact 99mTc-analogue post purification ([3]; 1 mM Cys, 1 h): 97.1 ± 3.3% | percent intact 99mTc-analogue post purification ([3]; 1 mM Cys, 2 h): 95.1 ± 2.7% | percent intact 99mTc-analogue post purification ([3]; 1 mM Cys, 4 h): 87.2 ± 1.0% | percent intact 99mTc-analogue post purification ([3]; 1 mM Cys, 24 h): 81.7 ± 1.8% | percent intact 99mTc-analogue post purification ([3]; 10 mM Cys, 1 h): 60.1 ± 5.1% | percent intact 99mTc-analogue post purification ([3]; 10 mM Cys, 2 h): 55.8 ± 6.9% | percent intact 99mTc-analogue post purification ([3]; 10 mM Cys, 4 h): 38.9 ± 3.7% | percent intact 99mTc-analogue post purification ([3]; 10 mM Cys, 24 h): 22.9 ± 4.5% | In vivo biodistribution, Adrenals ([4]; 150 ug, 1 h): 2.18 ± 0.69 %ID/g | In vivo biodistribution, Blood ([4]; 150 ug, 1 h): 4.31 ± 0.44 %ID/g | In vivo biodistribution, Kidney ([4]; 150 ug, 1 h): 8.00 ± 1.74 %ID/g | In vivo biodistribution, Lg. Int ([4]; 150 ug, 1 h): 1.70 ± 0.18 %ID/g | In vivo biodistribution, Liver ([4]; 150 ug, 1 h): 6.47 ± 1.64 %ID/g | In vivo biodistribution, Muscle ([4]; 150 ug, 1 h): 0.68 ± 0.06 %ID/g | In vivo biodistribution, Pancreas ([4]; 150 ug, 1 h): 2.08 ± 0.31 %ID/g | In vivo biodistribution, Sm. lnt ([4]; 150 ug, 1 h): 10.91 ± 2.12 %ID/g | In vivo biodistribution, Spleen ([4]; 150 ug, 1 h): 1.74 ± 0.24 %ID/g | In vivo biodistribution, Stomach ([4]; 150 ug, 1 h): 14.18 ± 4.97 %ID/g | In vivo biodistribution, Adrenals ([4]; 1 h): 1.53 ± 0.30 %ID/g | In vivo biodistribution, Blood ([4]; 1 h): 3.81 ± 0.10 %ID/g | In vivo biodistribution, Kidney ([4]; 1 h): 12.05 ± 2.14 %ID/g | In vivo biodistribution, Lg. Int ([4]; 1 h): 2.55 ± 0.21 %ID/g | In vivo biodistribution, Liver ([4]; 1 h): 4.17 ± 0.34 %ID/g | In vivo biodistribution, Muscle ([4]; 1 h): 0.53 ± 0.06 %ID/g | In vivo biodistribution, Pancreas ([4]; 1 h): 1.49 ± 0.06 %ID/g | In vivo biodistribution, Sm. lnt ([4]; 1 h): 15.48 ± 3.35 %ID/g | In vivo biodistribution, Spleen ([4]; 1 h): 1.30 ± 0.17 %ID/g | In vivo biodistribution, Stomach ([4]; 1 h): 11.69 ± 10.10 %ID/g | In vivo biodistribution, Adrenals ([4]; 4 h): 0.86 ± 0.43 %ID/g | In vivo biodistribution, Blood ([4]; 4 h): 1.50 ± 0.29 %ID/g | In vivo biodistribution, Kidney ([4]; 4 h): 6.54 ± 0.23 %ID/g | In vivo biodistribution, Lg. Int ([4]; 4 h): 22.09 ± 4.99 %ID/g | In vivo biodistribution, Liver ([4]; 4 h): 1.58 ± 0.06 %ID/g | In vivo biodistribution, Muscle ([4]; 4 h): 0.25 ± 0.06 %ID/g | In vivo biodistribution, Pancreas ([4]; 4 h): 0.55 ± 0.04 %ID/g | In vivo biodistribution, Sm. lnt ([4]; 4 h): 2.02 ± 0.67 %ID/g | In vivo biodistribution, Spleen ([4]; 4 h): 0.55 ± 0.13 %ID/g | In vivo biodistribution, Stomach ([4]; 4 h): 7.54 ± 4.16 %ID/g | In vivo biodistribution, Adrenals ([4]; 24 h): 0.12 ± 0.03 %ID/g | In vivo biodistribution, Blood ([4]; 24 h): 0.15 ± 0.02 %ID/g | In vivo biodistribution, Kidney ([4]; 24 h): 2.04 ± 0.37 %ID/g | In vivo biodistribution, Lg. Int ([4]; 24 h): 3.08 ± 1.60 %ID/g | In vivo biodistribution, Liver ([4]; 24 h): 0.39 ± 0.03 %ID/g | In vivo biodistribution, Muscle ([4]; 24 h): 0.05 ± 0.02 %ID/g | In vivo biodistribution, Pancreas ([4]; 24 h): 0.07 ± 0.01 %ID/g | In vivo biodistribution, Sm. lnt ([4]; 24 h): 0.68 ± 0.20 %ID/g | In vivo biodistribution, Spleen ([4]; 24 h): 0.08 ± 0.01 %ID/g | In vivo biodistribution, Stomach ([4]; 24 h): 1.26 ± 0.49 %ID/g | uptake in the various tissues and organs relative to TATE and 99mTc-2 ([4]; in vivo): two to four times higher
Substance: ^99mTc-Ac-Tyr^3-octreotate [99mTc-1]

percent intact 99mTc-analogue post purification ([1]; 1 h): 86.2 ± 5.4% | percent intact 99mTc-analogue post purification ([1]; 2 h): 73.7 ± 4.3% | percent intact 99mTc-analogue post purification ([1]; 4 h): 60.4 ± 1.8% | percent intact 99mTc-analogue post purification ([1]; 24 h): 37.9 ± 7.7% | percent intact 99mTc-analogue post purification ([2]; 1 h): 97.4 ± 1.9% | percent intact 99mTc-analogue post purification ([2]; 2 h): 97.1 ± 1.5% | percent intact 99mTc-analogue post purification ([2]; 4 h): 95.2 ± 1.7% | percent intact 99mTc-analogue post purification ([2]; 24 h): 57.6 ± 7.5% | percent intact 99mTc-analogue post purification ([3]; 1 mM Cys, 1 h): 95.8 ± 2.4% | percent intact 99mTc-analogue post purification ([3]; 1 mM Cys, 2 h): 85.3 ± 4.0% | percent intact 99mTc-analogue post purification ([3]; 1 mM Cys, 4 h): 77.8 ± 3.3% | percent intact 99mTc-analogue post purification ([3]; 1 mM Cys, 24 h): 45.0 ± 5.8% | percent intact 99mTc-analogue post purification ([3]; 10 mM Cys, 1 h): 63.9 ± 4.1% | percent intact 99mTc-analogue post purification ([3]; 10 mM Cys, 2 h): 53.3 ± 3.5% | percent intact 99mTc-analogue post purification ([3]; 10 mM Cys, 4 h): 42.5 ± 5.6% | percent intact 99mTc-analogue post purification ([3]; 10 mM Cys, 24 h): 15.0 ± 8.3%
Substance: ^99mTc-Tyr^3-octreotate [99mTc-TATE]
In vivo biodistribution, Adrenals ([5]; 4 h): 0.14 ± 0.06 %ID/g | In vivo biodistribution, Blood ([5]; 4 h): 0.44 ± 0.05 %ID/g | In vivo biodistribution, Kidney ([5]; 4 h): 1.37 ± 0.29 %ID/g | In vivo biodistribution, Lg. Int ([5]; 4 h): 60.20 ± 6.39 %ID/g | In vivo biodistribution, Liver ([5]; 4 h): 0.66 ± 0.03 %ID/g | In vivo biodistribution, Muscle ([5]; 4 h): 0.05 ± 0.01 %ID/g | In vivo biodistribution, Pancreas ([5]; 4 h): 0.19 ± 0.06 %ID/g | In vivo biodistribution, Sm. lnt ([5]; 4 h): 2.08 ± 1.08 %ID/g | In vivo biodistribution, Spleen ([5]; 4 h): 0.20 ± 0.02 %ID/g | In vivo biodistribution, Stomach ([5]; 4 h): 4.82 ± 0.95 %ID/g | In vivo biodistribution, Adrenals ([5]; 24 h): 0.01 ± 0.01 %ID/g | In vivo biodistribution, Blood ([5]; 24 h): 0.05 ± 0.01 %ID/g | In vivo biodistribution, Kidney ([5]; 24 h): 0.60 ± 0.05 %ID/g | In vivo biodistribution, Lg. Int ([5]; 24 h): 0.59 ± 0.24 %ID/g | In vivo biodistribution, Liver ([5]; 24 h): 0.22 ± 0.03 %ID/g | In vivo biodistribution, Muscle ([5]; 24 h): 0.01 ± 0.01 %ID/g | In vivo biodistribution, Pancreas ([5]; 24 h): 0.03 ± 0.01 %ID/g | In vivo biodistribution, Sm. lnt ([5]; 24 h): 0.19 ± 0.01 %ID/g | In vivo biodistribution, Spleen ([5]; 24 h): 0.05 ± 0.01 %ID/g | In vivo biodistribution, Stomach ([5]; 24 h): 0.69 ± 0.23 %ID/g
